In publication PMC3032979 (Structure (London, England : 1993), 2011):
Read-outs that look alike come from different tables or passages of the source.

What was measured:
(L343F)CAR:RXR = molecular target: T1, (L343F)CAR:RXR (Mus musculus, UniProt O35627, L343F); assay: ITC, SRC1 peptide binding to; design: species or system murine (mCAR LBD), human (RXR LBD); details: for ΔG / −TΔS / n (one-site binding model) / ΔH: SRC1 peptide binding, 25°C; for ΔG / −TΔS: pH 7.2; for n (one-site binding model) / ΔH: pH 7.2, average of at least three experiments ± SD
T1 sequence (O35627 117-358 L343F): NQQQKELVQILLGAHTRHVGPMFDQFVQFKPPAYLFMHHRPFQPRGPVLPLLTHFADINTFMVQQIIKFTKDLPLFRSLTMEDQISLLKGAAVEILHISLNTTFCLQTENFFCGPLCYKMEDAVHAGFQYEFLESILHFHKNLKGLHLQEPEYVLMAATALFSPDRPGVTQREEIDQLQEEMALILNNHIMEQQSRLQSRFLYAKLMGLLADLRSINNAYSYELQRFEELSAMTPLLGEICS
T1 sequence (P19793 225-462 partner limits assumed): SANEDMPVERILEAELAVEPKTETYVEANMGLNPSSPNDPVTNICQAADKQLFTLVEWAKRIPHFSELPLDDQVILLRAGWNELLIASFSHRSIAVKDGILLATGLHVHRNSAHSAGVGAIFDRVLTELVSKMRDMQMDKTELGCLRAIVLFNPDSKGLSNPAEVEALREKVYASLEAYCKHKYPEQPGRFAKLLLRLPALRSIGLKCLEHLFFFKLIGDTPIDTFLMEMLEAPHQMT

(L343A)CAR:RXR = (L343A)CAR:RXR (Mus musculus, UniProt O35627, L343A); assay: ITC, SRC1 peptide binding to; design: species or system murine (mCAR LBD), human (RXR LBD); details: for ΔG / −TΔS / n (one-site binding model) / ΔH: SRC1 peptide binding, 25°C; for ΔG / −TΔS: pH 7.2; for n (one-site binding model) / ΔH: pH 7.2, average of at least three experiments ± SD
Chain of (L343A)CAR:RXR (O35627 117-358 L343A, other chains not shown): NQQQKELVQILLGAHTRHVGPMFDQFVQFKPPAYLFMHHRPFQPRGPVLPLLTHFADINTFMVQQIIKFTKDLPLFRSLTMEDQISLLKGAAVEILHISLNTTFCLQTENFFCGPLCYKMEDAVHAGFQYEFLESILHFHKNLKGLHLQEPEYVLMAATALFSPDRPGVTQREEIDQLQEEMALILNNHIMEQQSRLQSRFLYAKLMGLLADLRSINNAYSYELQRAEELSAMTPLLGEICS
CAR:RXR [1] = molecular target: T2, CAR:RXR (Mus musculus, UniProt O35627); assay: ITC, SRC1 box 2 peptide binding to wild-type CAR:RXR LBDs; design: species or system murine (mCAR LBD), human (RXR LBD); details: for affinity of ligand-bound CAR:RXR for SRC1 coactivator (in words): saturating meclizine versus TCPOBOP
T2 sequence (O35627 117-358, other chains not shown): as the sequence (O35627 117-358 L343A, other chains not shown) above, with A227L counted along it

murine CAR = details: cited from earlier work
mCAR = details: LXRE response element, HepG2 cells; ref Huang et al., 2004; cited from earlier work
CAR:(W305F)RXR = assay: steady-state tryptophan fluorescence quenching, CAR:; assay type: binding, murine (mCAR LBD), human (RXR LBD); details: 1.0 μM protein (Figure S2); excitation 295 nm; pH 8.0
Summary of the method: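 Human RXR LBD (residues 225–462) carrying W305F, co-expressed with CAR LBD in E. coli BL21(DE3) Gold (0.5 mM IPTG, 20 h, 20°C). Heterodimer purified by Ni-NTA, then size exclusion in 20 mM Tris-HCl pH 8.0, 250 mM NaCl, 2.5 mM EDTA, 5.0 mM DTT. Steady-state emission scanned 305–400 nm and compared with wild-type and W282F heterodimers at 340 nm.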

CAR:RXR [2] = molecular target: T2, CAR:RXR; assay: effect of CAR ligands on 9-cis-retinoic acid; assay type: binding, murine (mCAR LBD), human (RXR LBD); details: fluorescence quenching at 340 nm upon titrating 9c into CAR:RXR
RXR LBD within CAR:RXR = assay: differential amide HDX MS, RXR portion of CAR:RXR; design: species or system human; details: 4°C, pH 8, 10–3600 seconds
CAR:(W282F)RXR = assay: steady-state tryptophan fluorescence quenching, CAR:; assay type: binding, murine (mCAR LBD), human (RXR LBD); details: 1.0 μM protein (Figure S2); excitation 295 nm; pH 8.0
CAR LBD within CAR:RXR = assay: differential amide HDX MS, CAR portion of CAR:RXR; design: species or system murine; details: for HDX kinetics versus unliganded CAR:RXR (in words): 4°C, pH 8, 10–3600 seconds
human CAR isoform = details: ref Huang et al., 2004; cited from earlier work
[3] = SRC1 peptide binding in the presence of meclizine (ten-fold excess), 25°C, pH 7.2
[4] = SRC1 peptide binding in the presence of meclizine (ten-fold excess), 25°C, pH 7.2, average of at least three experiments ± SD
[5] = residues 327–358 (H10, H11, H12)

CC[C@H](C)[C@H](NC(=O)[C@H](CCCCN)NC(=O)[C@H](Cc1c[nH]cn1)NC(=O)[C@@H](N)CCCNC(=N)N)C(=O)N[C@@H](CC(C)C)C(=O)N[C@@H](Cc1c[nH]cn1)C(=O)N[C@@H](CCCNC(=N)N)C(=O)N[C@@H](CC(C)C)C(=O)N[C@@H](CC(C)C)C(=O)N[C@@H](CCC(N)=O)C(=O)N[C@@H](CCC(=O)O)C(=O)NCC(=O)N[C@@H](CO)C(=O)O [SRC1 peptide]
affinity for coactivator and entropy (in words) ((L343F)CAR:RXR; (L343F)CAR:RXR, no ligand, versus wild-type complex): significantly greater affinity for coactivator and lower unfavorable entropy compared to the wild-type complex
ΔG ((L343F)CAR:RXR; L343F (androstenol)): -7.3 kcal/mol
−TΔS ((L343F)CAR:RXR; L343F (androstenol)): 2.7 kcal/mol
n (one-site binding model) ((L343F)CAR:RXR; L343F (androstenol)): 1.0 ± 0.04
ΔH ((L343F)CAR:RXR; L343F (androstenol)): -10.0 ± 0.2 kcal/mol
ΔG ((L343F)CAR:RXR; L343F (no ligand)): -8.2 kcal/mol
−TΔS ((L343F)CAR:RXR; L343F (no ligand)): 0.30 kcal/mol
n (one-site binding model) ((L343F)CAR:RXR; L343F (no ligand)): 0.97 ± 0.05
ΔH ((L343F)CAR:RXR; L343F (no ligand)): -8.5 ± 0.2 kcal/mol
unfavorable entropy (TΔS) of SRC1 peptide binding (in words) ((L343A)CAR:RXR; (L343A)CAR:RXR, no ligand): appreciably higher unfavorable entropy (TΔS)
affinity for SRC1 peptide (in words) ((L343A)CAR:RXR; (L343A)CAR:RXR, no ligand, versus wild-type CAR): lower than wild-type CAR
ΔG ((L343A)CAR:RXR; L343A (TCPOBOP)): -7.8 kcal/mol
−TΔS ((L343A)CAR:RXR; L343A (TCPOBOP)): 3.7 kcal/mol
n (one-site binding model) ((L343A)CAR:RXR; L343A (TCPOBOP)): 0.92 ± 0.14
ΔH ((L343A)CAR:RXR; L343A (TCPOBOP)): -11.5 ± 0.8 kcal/mol
ΔG ((L343A)CAR:RXR; L343A (no ligand)): -6.6 kcal/mol
−TΔS ((L343A)CAR:RXR; L343A (no ligand)): 4.0 kcal/mol
n (one-site binding model) ((L343A)CAR:RXR; L343A (no ligand)): 1.0 ± 0.13
ΔH ((L343A)CAR:RXR; L343A (no ligand)): -10.6 ± 0.5 kcal/mol
ΔG (CAR:RXR [1]; [3]): -8.2 kcal/mol
−TΔS (CAR:RXR [1]; [3]): 1.7 kcal/mol
n (one-site binding model) (CAR:RXR [1]; [4]): 0.95 ± 0.08
ΔH (CAR:RXR [1]; [4]): -9.9 ± 0.3 kcal/mol

C[C@]12CC[C@@H](O)C[C@@H]1CC[C@@H]1[C@@H]2CC[C@]2(C)C=CC[C@@H]12 [androstenol, 5α-androst-16-en-3α-ol]
ligand function on murine CAR (in words) (murine CAR; androstane metabolites, ref Forman et al., 1998): physiological inverse agonist ligands of murine CAR

Clc1cnc(Oc2ccc(Oc3ncc(Cl)cc3Cl)cc2)c(Cl)c1 [TCPOBOP, 1,4-bis[2-(3,5-dichloropyridyloxy)]benzene]
agonist response (in words) (mCAR): stronger agonist response from CAR than meclizine
tryptophan fluorescence response of CAR:(W305F)RXR (in words) (CAR:(W305F)RXR): no significant response
effect on 9c binding to CAR:RXR (in words) (CAR:RXR [2]): do not appear to significantly affect 9-cis-retinoic acid (9c) binding to CAR:RXR
HDX kinetics of RXR versus unliganded CAR:RXR (in words) (RXR LBD within CAR:RXR; RXR residues 416–432 (helix H10)): significant reduction in HDX kinetics
transactivation by murine CAR (in words) (murine CAR; ref Tzameli et al., 2000): further enhanced
affinity of ligand-bound CAR:RXR for SRC1 coactivator (in words) (CAR:RXR [1]): higher affinity for coactivator than meclizine
tryptophan quenching of CAR:(W282F)RXR (in words) (CAR:(W282F)RXR): strong dose-dependent increase in tryptophan quenching
overall impact on conformational dynamics of CAR (in words) (CAR LBD within CAR:RXR; differential HDX, TCPOBOP compared with meclizine): broader and of greater magnitude than that of meclizine
HDX kinetics versus unliganded CAR:RXR (in words) (CAR LBD within CAR:RXR; residues 143–178 (helices H2′, H2″, parts of H3)): significant protection from exchange
HDX kinetics versus unliganded CAR:RXR (in words) (CAR LBD within CAR:RXR; [5]): most significant reductions in HDX behavior
HDX exchange kinetics, residues 339–345 in CAR (in words) (CAR LBD within CAR:RXR; residues 339–345, CAR(TCPOBOP):RXR compared with CAR(meclizine):RXR): greater magnitude reduction in exchange kinetics

Cc1cccc(CN2CCN(C(c3ccccc3)c3ccc(Cl)cc3)CC2)c1 (stereo not drawn) [meclizine, 1-[(4-chlorophenyl)(phenyl)methyl]-4-(3-methylbenzyl)piperazine]
agonist response (in words) (mCAR): mCAR agonist
HDX kinetics of RXR versus unliganded CAR:RXR (in words) (RXR LBD within CAR:RXR; 84 regions of RXR): no significant differences in exchange kinetics in RXR
transactivation by murine CAR (in words) (murine CAR; ref Huang et al., 2004): further enhanced
affinity of ligand-bound CAR:RXR for SRC1 coactivator (in words) (CAR:RXR [1]): affinity for coactivator is less than CAR(TCPOBOP)
HDX kinetics versus unliganded CAR:RXR (in words) (CAR LBD within CAR:RXR; residues 228–245 (segment of β-sheet and H6)): significantly protected to exchange
HDX kinetics versus unliganded CAR:RXR (in words) (CAR LBD within CAR:RXR; [5]): significantly protected to exchange
function on human CAR (in words) (human CAR isoform): inverse agonist
